IDH1 mut inh = IDH1 R132H (human) inhibition | O75874 | IDH1 R132H reductase, diaphorase/resazurin fluorescence, 60 min | inhibition, % at 10 µM | 0.18% of 70,000 active | AID 624101; in the data active = inhibition above about 34%; inconclusive = no clear call, values can overlap the other calls; inactive = below about 11%;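 note: 0% = DMSO and 100% = no enzyme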
Target sequence (O75874 whole entry R132H): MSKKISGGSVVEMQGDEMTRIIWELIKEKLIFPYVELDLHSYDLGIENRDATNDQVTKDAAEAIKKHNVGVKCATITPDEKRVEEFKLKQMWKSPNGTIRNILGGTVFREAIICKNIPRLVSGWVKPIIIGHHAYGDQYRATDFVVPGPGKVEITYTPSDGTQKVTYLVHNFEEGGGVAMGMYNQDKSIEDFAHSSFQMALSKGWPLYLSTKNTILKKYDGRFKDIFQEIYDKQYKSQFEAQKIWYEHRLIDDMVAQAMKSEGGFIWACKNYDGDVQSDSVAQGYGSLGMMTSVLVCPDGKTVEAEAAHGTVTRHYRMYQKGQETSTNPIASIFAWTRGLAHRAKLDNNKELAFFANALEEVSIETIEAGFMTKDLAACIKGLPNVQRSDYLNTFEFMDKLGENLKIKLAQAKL
GASC1 inh = inhibitors of human demethylase GASC-1 KDM4C. inhibition, % at 12.5 µM. AID 720574. 0.15% of 96,000 active. GST-KDM4C 2-372, H3K9me3 peptide, LANCE TR-FRET;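 active = mean replicate inhibition above about 25%, with at least 55% of replicates also reaching it, limit read from the data, passing the limit was not always enough; inconclusive = only one of those two conditions met; inactive = neither condition met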
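System – N-terminal GST-fused human GASC-1 (KDM4C) fragment, residues 2-372 · Input – enzyme final amount 10 nM · Technique – LANCE TR-FRET, Eu antibody, ULight-streptavidin, EDTA, ex 340 nm, em 618/671 nm · Medium – HEPES buffer, pH 7.5, plus ascorbate · Incubation – enzyme reaction 30 min, then detection 60 min, both room temperature · Reagent – H3K9me3 peptide with Fe(II)/2OG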
T cruzi growth-1 = inhibitors of T. cruzi proliferation; T. cruzi beta-gal in NIH3T3, GalScreen luminescence, 90 h; inhibition, % at 8.34 µM; 5.9% of 77,000 active;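 active = mean inhibition above about 93%, with at least 55% of replicates each passing it, limit read from the data, passing the limit was not always enough; inconclusive = only one of those two conditions holds; inactive = neither condition holds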
T cruzi growth-2 = inhibitors of T. cruzi proliferation; shares compounds with T cruzi growth-1; T. cruzi beta-gal in NIH3T3, GalScreen luminescence, 90 h; inhibition, % at 8.35 µM; 72% of 5,600 active; AID 651739;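 active = mean replicate inhibition above about 95% and at least 55% of replicates individually reaching it, limit read from the data; inconclusive = only one of the two criteria is met; inactive = neither criterion is met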
T cruzi growth-3 = blocks T. cruzi growth in NIH3T3 host cells. shares compounds with T cruzi growth-1. T. cruzi beta-gal in NIH3T3, GalScreen luminescence, 90 h. inhibition, % at 2.09 µM. 21% of 5,600 active. AID 651740;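 active = mean inhibition above about 95%, with at least 55% of replicates also reaching it, limit read from the data; inconclusive = meets just one of the two conditions; inactive = meets neither condition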;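 note: plate controls were neutral control median for no effect and positive control median for full effect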
NIH3T3 tox = kills mouse NIH/3T3 fibroblasts. 14% of 5,600 active. shares compounds with T cruzi growth-1. AID 651742. cytotoxicity (signal decrease), % at 8.35 µM. NIH/3T3 viability, CellTiter-Glo ATP luminescence, 90 h;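 active = mean signal decrease across replicates above about 35% based on untreated-well scatter, with enough replicates individually passing, limit read from the data; inconclusive = no rule stated though some were filed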;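 note: 0% = median of neutral control wells and 100% = median of positive control wells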
NIH3T3 tox 2 = NIH/3T3 (mouse) viability loss; inhibition, % at 24.9 µM; NIH/3T3 viability, CellTiter-Glo ATP luminescence, 90 h; shares compounds with T cruzi growth-1; 56% of 5,600 active;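 active = mean loss of cell viability signal at or above a set limit, and enough replicates individually reaching it; inconclusive = meets only the mean limit or only the replicate share; inactive = meets neither condition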;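 note: 0% = median of neutral control wells and 100% = median of positive control wells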
* hit, by the source's call; ? = inconclusive; / = no result given. The sample as a whole holds a higher share of hits than the screen did.

SMILES	IDH1 mut inh	GASC1 inh	T cruzi growth-1	T cruzi growth-2	T cruzi growth-3	NIH3T3 tox	NIH3T3 tox 2
CO[C@H](CN(C)C(=O)Nc1ccc(Cl)cc1)[C@@H](C)CN(Cc1ccccc1Cl)[C@H](C)CO	0	3	102*	106*	78	23	77*
N#Cc1ccc(NC(=O)CSc2ccc([N+](=O)[O-])cn2)cc1	1	/	/	/	/	/	/
C[C@H](CO)N1C[C@H](C)[C@H](CN(C)Cc2ccc(C(F)(F)F)cc2)Oc2ccc(NC(=O)Cc3ccccc3)cc2CC1=O	/	0	85	/	/	/	/
Cc1noc(C)c1S(=O)(=O)Nc1ccc2c(c1)C(=O)N([C@H](C)CO)C[C@@H](C)[C@@H](CN(C)C(=O)Nc1ccc3c(c1)OCO3)OCCCC[C@@H](C)O2	/	5	29	/	/	/	/
COc1ccc(CN(C)C[C@@H]2OCCCC[C@@H](C)Oc3ccc(NC(=O)C4CCCCC4)cc3C(=O)N([C@@H](C)CO)C[C@H]2C)cc1	/	0	89	/	/	/	/
C[C@@H]1CCCCO[C@@H](CN(C)Cc2ccc3c(c2)OCO3)[C@@H](C)CN([C@@H](C)CO)C(=O)c2cc(NC(=O)NC3CCCCC3)ccc2O1	/	1	/	/	/	/	/
Nc1nnc(SCC(=O)Nc2ccc(Br)cc2Cl)n1-c1ccccc1	1	/	/	/	/	/	/
O=C(C[C@H]1CC[C@@H]2[C@H](COC[C@@H](O)CN2C(=O)c2ccncc2)O1)NC1CCC1	/	-1	97*	-30	-32	-11	-14
COc1cc(C(=O)Nc2cccc(-c3nc4ncccc4o3)c2)cc(OC)c1OC	-1	/	/	/	/	/	/
CC=Cc1ccc2n(c1=O)C[C@H]1[C@H](CO)[C@@H](C(=O)NCc3ccccn3)[C@@H]2N1CCC (mixture of isomers)	/	3	108*	110*	21	-5	5
Cc1ccc(-c2ccc3c(c2)O[C@@H](CN(C)Cc2cccnc2)[C@H](C)CN([C@H](C)CO)S3(=O)=O)cc1	9	-1	118*	?	104*	80*	102*
COc1ccc(-n2c(/C=C/N(C)C)c([N+](=O)[O-])c3ccc(OC(C)=O)c(COC(C)=O)c32)cc1	4	/	/	/	/	/	/
CC(C)C#Cc1ccc([C@H]2[C@@H](CO)N3CCCCN(C(=O)NC(C)C)C[C@@H]23)cc1	/	0	45	/	/	/	/
Cc1ccc(-n2c(SCC(=O)Nc3ccc(F)c(Cl)c3)nnc2-c2ccco2)cc1	0	/	/	/	/	/	/
C/C=C/c1ccc([C@@H]2[C@H](CO)N3CCCCN(S(=O)(=O)c4ccc(OC)cc4)C[C@@H]23)cc1	/	0	85	/	/	/	/
CCCNC(=O)N1[C@@H](CO)[C@H](c2ccc(C3=CCCC3)cc2)[C@@H]1CNC(C)=O	/	2	-11	/	/	/	/
CCc1cccc2c(C#N)cn(CC(=O)NCC3CCCO3)c12 (stereo not given)	0	/	/	/	/	/	/
C[C@H]1CCCCO[C@H](CN(C)C(=O)Nc2ccc(C(F)(F)F)cc2)[C@@H](C)CN([C@@H](C)CO)C(=O)c2cc(NC(=O)NC3CCCCC3)ccc2O1	1	0	109*	97*	107*	-1	26
C[C@@H]1CN([C@@H](C)CO)C(=O)c2cc(NC(=O)c3ccncc3)ccc2O[C@@H](C)CCCCO[C@@H]1CN(C)Cc1ccc2c(c1)OCO2	/	0	29	/	/	/	/
CN1C(=O)c2cc(NC(=O)Cc3cccs3)ccc2OC[C@@H]2O[C@@H](CC(=O)N[C@H]3CCN(Cc4ccccc4)C3)CC[C@H]21	/	-2	82	/	/	/	/
COC(=O)Cn1nnc(-c2nnn(COC(C)=O)c2-c2ccccc2)c1-c1ccccc1	0	/	/	/	/	/	/
O=C(N/N=C/c1c[nH]c2ccccc12)c1ccccn1	0	/	/	/	/	/	/
COc1ccc(C(=O)CSc2nnc(-c3ccc(C)cc3)n2-c2ccc(C)cc2)cc1	0	/	/	/	/	/	/
C[C@@H]1CCCCO[C@@H](CN(C)Cc2ccc(Cl)c(Cl)c2)[C@H](C)CN([C@H](C)CO)C(=O)c2cc(NS(=O)(=O)c3cccs3)ccc2O1	/	-1	?	109*	113*	-30	107*
COc1ccccc1S(=O)(=O)N(C)C[C@H]1Oc2ncc(-c3ccc(C)cc3)cc2C(=O)N([C@H](C)CO)C[C@@H]1C	0	0	99*	99*	71	64*	37*
SMILES	IDH1 mut inh	GASC1 inh	T cruzi growth-1	T cruzi growth-2	T cruzi growth-3	NIH3T3 tox	NIH3T3 tox 2
C[C@H]1CN([C@@H](C)CO)C(=O)Cc2cc(NC(=O)C3CCCCC3)ccc2O[C@@H]1CN(C)CC1CC1	0	2	-7	/	/	/	/
C[C@@H]1CCCCO[C@H](CN(C)S(=O)(=O)c2ccc(Cl)cc2)[C@@H](C)CN([C@@H](C)CO)C(=O)c2cc(NC(=O)Cc3ccccc3)ccc2O1	-1	-2	105*	105*	87	-16	46*
COc1ccccc1S(=O)(=O)N[C@@H]1C=C[C@@H](CC(=O)N2CCN(C)CC2)O[C@H]1CO	0	3	38	/	/	/	/
Cc1cc(Cl)ccc1N(CC(=O)Nc1c(C)n(C)n(-c2ccccc2)c1=O)S(C)(=O)=O	0	/	/	/	/	/	/
O=S(=O)(CCc1nnc(-c2ccccc2)o1)c1ccc(Cl)cc1	0	/	/	/	/	/	/
COc1ccc(NC(=O)Nc2ccc3c(c2)C(=O)N([C@@H](C)CO)C[C@@H](C)[C@H](CN(C)C(=O)NC2CCCCC2)OCCCC[C@@H](C)O3)cc1	1	-2	61	/	/	/	/
Cc1cc(Cl)ccc1NC(=O)CN1CCC(C(N)=O)(N2CCCCC2)CC1	0	/	/	/	/	/	/
CCC(=O)N1CC[C@@H]2[C@@H](CO)N(C)c3ccc(-c4cccc(F)c4)cc3[C@@H]21	/	0	27	/	/	/	/
CC(C)NC(=O)N1CCCCN2[C@@H](CO)[C@H](c3ccc(C#Cc4ccccc4F)cc3)[C@@H]2C1	/	-3	113*	96*	79	51*	104*
Cc1ccc2[nH]c(=S)n(C3CC4C=CC3C4)c(=O)c2c1 (stereo not given)	1	/	/	/	/	/	/
O=C(C[C@@H]1C[C@H]2c3cc(NC(=O)c4ccc5c(c4)OCO5)ccc3O[C@H]2[C@H](CO)O1)NCc1ccc(Cl)cc1	-2	-3	74	/	/	/	/
COC(=O)c1ccc(NC(=O)CCn2nc(-c3ccc(Cl)cc3)c3ccccc3c2=O)cc1	0	/	/	/	/	/	/
CC=Cc1ccc2n(c1=O)C[C@H]1[C@H](CO)[C@@H](C(=O)NCc3ccccc3Cl)N(S(C)(=O)=O)[C@@H]21 (mixture of isomers)	/	9	107*	74	13	0	12
N#C[C@@H]1[C@@H](c2ccc(C#Cc3cccc(F)c3)cc2)[C@H](CO)N1C(=O)C1CC1	/	-5	93	/	/	/	/
C[C@H](O)C#Cc1ccc([C@H]2[C@@H](CO)N3CCCCN(C(=O)c4ccncc4)C[C@H]23)cc1	/	1	24	/	/	/	/
O=C(c1cccc(F)c1)N1CCCCN2[C@H](C1)[C@H](c1ccc(/C=C/c3ccccc3)cc1)[C@@H]2CO	/	-1	110*	?	13	7	103*
C[C@H](CO)N1C[C@H](C)[C@H](CN(C)C(=O)Nc2ccc3c(c2)OCO3)OCCCC[C@H](C)Oc2ccc(NC(=O)NC3CCCCC3)cc2C1=O	0	2	110*	105*	83	-20	-16
CC(C)(C)S(=O)N1Cc2cc(C(=O)NCCCN3CCOCC3)nc(-c3cccc(C#CCC4CCCC4)c3)c2[C@@H]1CCO (stereo not given in full)	-1	-2	?	100*	82	42*	105*
OC[C@@H]1[C@@H](c2ccc(C#CC3(O)CCCC3)cc2)[C@H]2CN(Cc3cccnc3)CCCCN12	/	0	119*	80	36	13	23
COc1ccccc1NC(=O)c1cnc(Nc2nc3ccccc3s2)nc1C	0	/	/	/	/	/	/
